# Screening results: PubChem BioAssay, several laboratories
# STAT1 act: STAT1 signaling activators, primary screen, cell-based, HTS, luciferase reporter. activation (% of control), % at 5.5 µM. 200,000 compounds, 2.6% hits. NIH 3T3 STAT1-luciferase reporter, IFN-gamma, luminescence; 100% = IFN-gamma alone, no compound;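 active = activation above the screen-wide mean activation plus 3 SD, cut at about 130% in these data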;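 also: raw ratio to IFN-gamma control signal so 100% means no change and 0% no light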
# STAT1 blocker: STAT1 signaling inhibitors, primary screen, cell-based, HTS, luciferase reporter. NIH 3T3 STAT1-luciferase reporter, IFN-gamma, luminescence. inhibition, % at 5.5 µM. 200,000 compounds, 0.35% hits;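 active = inhibition above a set limit, the mean inhibition across all tested compounds plus 3 SD, cut at about 34% in these data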;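 also: 0% = IFN-gamma with DMSO and 100% = IFN-gamma with 300 µM nifuroxazide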
# STAT3 act: IL-6 driven STAT3 reporter potentiators, primary screen, U3A cells, luciferase, luminescence, MLSCN library; IL-6 STAT3-luciferase reporter; 100% = signal with IL-6 EC80 alone; activation (% of control), % at 5.6 µM; 190,000 compounds, 0.91% hits;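 active = activation above the screen-wide mean of compound activation plus 3 SD, cut at about 130% in these data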;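 also: 0% = background luminescence of wells with medium and substrate only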
#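 System – human U3A cells carrying STAT3-luciferase construct · Probe or stimulus – Interleukin-6, 33 ng/mL · Schedule – compound 1 h, then IL-6 6 h at 37 °C · Signal – luminescence from STAT3-driven luciferase reporter · Evaluation – percent of IL-6-only median luminescence · Benchmarks – IL-6-only high control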
# STAT3 blocker: IL-6 driven STAT3 reporter inhibitors, primary screen, U3A cells, luciferase, luminescence, MLSCN library. IL-6 STAT3-luciferase reporter; host cell line lacks STAT1. inhibition, % at 5.5 µM. 190,000 compounds, 0.89% hits;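 active = inhibition above the mean inhibition across all screened compounds plus 3 SD, cut at about 44% in these data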;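 also: 0% = DMSO only wells and 100% = 100 µM nifuroxazide control wells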
# APP 5'UTR act: activators of APP 5'UTR luciferase reporter, primary screen, SH-SY5Y cells; activation, % at 2 µM; SH-SY5Y APP 5'UTR luciferase reporter, luminescence; zero percent = DMSO vehicle wells; 190,000 compounds, 1% hits;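 active = activation above a set limit, based on mean plus 3 SD of controls, cut at about 140% in these data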
# NF-kB neuron act: activators of NF-kB expression in neurons, primary screen, cell-based, HTS; 190,000 compounds, 1.6% hits; AID 1239, 2008; fold change at 12.5 µM; human neuronal cells, NF-kB reporter expression; active compounds read high; in the data active = fold change above about 3.3
# Active calls of the source: *; x = no result given. An excerpt weighted towards active compounds, which were near 4.9% of everything screened.
SMILES,STAT1 act,STAT1 blocker,STAT3 act,STAT3 blocker,APP 5'UTR act,NF-kB neuron act
Clc1ccc2nc(CSc3nncn3-c3ccccc3)cn2c1,93.2,7.4,98.3,5.8,-15.2,1.01
C=CCN=c1scc(-c2ccc(F)cc2)n1/N=C/c1ccccn1,119.6,-21.6,99.6,-4.7,46.5,3.33*
CCCCN(C(=O)Cc1cccc(F)c1)c1c(N)n(CCC)c(=O)[nH]c1=O,101.6,-3.6,103.3,-0.1,9.3,1.15
CCOC(=O)c1cnn(-c2ccc(C(F)(F)F)cn2)c1N,144.7*,-48.7,108.5,-6.4,28.2,2.63
Cc1nc(N2CCC(C)CC2)c2c(C)c(C(=O)Nc3ccccc3C(F)(F)F)sc2n1,90.7,8.8,97.3,7.6,21.8,1.15
O=C(Nc1cc(C(F)(F)F)ccc1N1CCOCC1)c1ccc2ccccc2n1,100.6,-0.6,133.7*,-36.7,30.2,1.07
CCOc1ccc(NC(=O)c2ccc(NC(=O)COC(=O)Cc3ccc(OC)cc3)cc2)cc1,136.3*,-37.9,123.8,-25.0,106.9,1.66
C=CCN=c1scc(-c2ccccc2)n1/N=C/c1ccccn1,214.7*,-125.6,78.1,24.8,99.3,7.47*
CC(Oc1ccccc1)C(=O)NC1=NCCS1 (configuration not stated),133.7*,-36.2,115.0,-10.5,57.9,x
O=C(N/N=C\c1ccc(-c2ccccc2[N+](=O)[O-])o1)C1COc2ccccc2O1 (configuration not stated),95.4,5.0,133.3*,-46.2,6.8,0.64
COc1ccc2cc3c(N)nn(C(=O)Cc4ccc(Cl)cc4)c3nc2c1,98.4,1.8,93.8,15.9,3.1,1.14
CC(C)Oc1ccccc1C1CC(=O)Nc2cc3c(cc21)OCO3 (configuration not stated),90.8,10.1,97.9,6.5,-91.9,1.98
COc1ccc(OC(=O)c2cccc([N+](=O)[O-])c2)c(C(=O)/C=C/c2cccs2)c1,101.8,-1.9,97.3,9.9,-10.7,3.44*
C/C(=N\NC(=O)c1ccccn1)C12CC3CC(CC(C3)C1)C2,149.9*,-54.7,107.3,-3.6,86.4,1.78
CCc1nnc(NC(=O)C2COc3ccccc3O2)s1 (configuration not stated),113.9,-15.1,103.6,-4.1,49.7,2.24
CN1CCN(/N=C/c2ccc(-c3ccccc3)cc2)CC1,115.7,-16.4,81.0,29.3,74.8,3.81*
Cc1ccc(-n2nnc(-c3nccn3C)n2)cc1,72.5,30.9,x,x,96.6,4.25*
CC(=O)c1ccc(NC(=O)c2cnn3ccccc23)cc1,22.5,85.5*,35.6,82.9*,105.3,3.14
Cn1c(=O)c2c(nc(N/N=C/c3ccc(OC(=O)c4ccco4)cc3)n2Cc2ccccc2Cl)n(C)c1=O,106.4,-7.1,100.9,-3.8,-33.4,0.53
CC(C)(C)c1ccc(OCC(=O)N2CCCCCC2)c(Br)c1,133.5*,-38.0,116.8,-11.1,18.9,1.01
O=C(NNC(=O)C1CC=CCC1C(=O)O)c1cccs1 (configuration not stated),111.0,-12.0,105.1,-4.4,14.2,1.02
COc1ccccc1OCCN1CSC(=S)N(C)C1,106.8,-7.5,100.5,3.2,-4.9,6.58*
Cc1ccc2nc(CSc3nc(C)ccc3C#N)[nH]c2c1,139.1*,-42.5,107.5,-2.6,92.7,1.72
CN=Cc1sc2ccccc2c1O,101.3,-1.4,102.0,-1.6,30.6,1.1
Cc1ccc(-c2cc(=O)c3cc(F)ccc3[nH]2)cc1,103.7,-4.1,106.1,-10.1,6.1,1.82
SMILES,STAT1 act,STAT1 blocker,STAT3 act,STAT3 blocker,APP 5'UTR act,NF-kB neuron act
CCN(CC)c1ccc(C=C2C(=O)OC(c3ccccc3)OC2=O)cc1 (configuration not stated),103.6,-4.7,93.9,17.7,-5.7,1.12
CCOc1ccc(C(=O)/C=C/c2cn(CN3CCN(C)CC3)c3ccccc23)cc1,110.7,-11.9,93.6,11.4,21.0,3.42*
CC(C)=CCN1CCN(Cc2cccn2-c2ccccn2)CC1CCO (configuration not stated),100.6,-2.6,101.6,1.8,23.9,1.12
Cc1ccccc1OCCn1cnc2c(N)ncnc21,129.4*,-31.6,84.1,21.2,2.2,1.6
C#CC(=O)N(c1ccc(OC)cc1OC)C(C(=O)NC1CCCC1)c1cccs1 (configuration not stated),17.8,87.6*,29.2,83.5*,-15.4,0.18
CC1CCCC/C1=N\NC(=S)Nc1cccnc1 (configuration not stated),102.5,-3.8,97.2,5.0,25.7,4.86*
O=C(Nc1ccc(Cl)cn1)c1cc2ccccc2o1,125.1,-27.2,98.7,5.7,205.0*,9.18*
